Assay results from ChEMBL document CHEMBL4196071, “Discovery of tetrahydrocarbazoles with potent hypoglycemic and hypolipemic activities” (Eur J Med Chem, 2018).
Calls of active or inactive are those of the source. No cut-off for these calls is given here.

Key:
[1] = target: T1, AMP-activated protein kinase, AMPK (Homo sapiens) (UniProt P54646+O43741+P54619+Q9UGJ0+Q9Y478+Q13131+Q9UGI9); assay: Activation of AMPK in human HepG2 cells assessed as induction of glucose consumption at 10 uM treated over 24 hrs by glucose oxidase method relative to control; format: cell-based
Method in brief: (§1)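 HepG2 cells kept in DMEM (25 mM D-glucose) with 10% serum at 37 °C, 5% CO2. At 80-90% confluence the medium was switched to serum-free RPMI-1640 with 11.1 mM glucose and 0.2% BSA. Compounds in DMSO (0.5% v/v vehicle control) were given for 24 h. Medium glucose was read by glucose oxidase; consumption = cell-free blank wells minus cell wells. Student's t test against control.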

[2] = target: T1, AMP-activated protein kinase, AMPK (Homo sapiens); assay: Activation of AMPK in human HepG2 cells assessed as induction of glucose consumption at 1 uM treated over 24 hrs by glucose oxidase method relative to control; format: cell-based; method in brief: as §1
HepG2 [3] = assay: Activation of AMPKalpha in human HepG2 cells assessed as ACC phosphorylation at Ser79 residue at 10 uM by Western blot analysis; format: cell-based
Method in brief: (§2)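 HepG2 cells were treated at 10 μM and lysed in pH 7.5 Tris buffer containing NaF, β-glycerophosphate, EDTA/EGTA, Triton X-100 and protease inhibitors, then cleared at 10,000 × g for 30 min at 4 °C. Equal lysate volumes were run on 8% SDS-PAGE and transferred to PVDF. Blots were probed for p-AMPKα (Thr172) and p-ACC (Ser79) with HRP secondary antibodies.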

[4] = target: T1, AMP-activated protein kinase, AMPK (Homo sapiens); assay: Activation of AMPK in human HepG2 cells assessed as induction of glucose consumption at 0.1 uM treated over 24 hrs by glucose oxidase method relative to control; format: cell-based; method in brief: as §1
[5] = target: T1, AMP-activated protein kinase, AMPK (Homo sapiens); assay: Activation of AMPK in human HepG2 cells assessed as induction of glucose consumption treated over 24 hrs by glucose oxidase method; format: cell-based; method in brief: as §1
HepG2 [6] = assay: Induction of AMPKalpha phosphorylation at Thr172 residue in human HepG2 cells at 10 uM by Western blot analysis; format: cell-based; method in brief: as §2
Mus musculus [7] = assay: Hypolipemic activity in db/db mouse assessed as plasma fasting triglyceride level at 30 mg/kg, po treated for 3 consecutive weeks (reference value: 0.70 to 0.97 mM); format: functional
Mus musculus [8] = assay: Toxicity in db/db mouse assessed as increase in body weight at 30 mg/kg, po treated for 1 to 3 weeks measured at 3 hrs post last dose relative to control; format: organism-based; conditions: in vivo
Mus musculus [9] = assay: Hypoglycemic activity in db/db mouse assessed as decrease in blood glucose level at 30 mg/kg, po treated for 3 week measured at 3 hrs post last dose (reference value: 0.0 +/- 6.8%); format: functional; parameters: scale not given: the % may be the effect or the level left
Mus musculus [10] = assay: Hypoglycemic activity in db/db mouse assessed as decrease in blood glucose level at 30 mg/kg, po treated for 1 week measured at 3 hrs post last dose (reference value: 0.0 +/- 8.6%); format: functional; parameters: scale not given: the % may be the effect or the level left
Mus musculus [11] = assay: Hypoglycemic activity in db/db mouse assessed as decrease in blood glucose level at 30 mg/kg, po treated for 2 week measured at 3 hrs post last dose (reference value: 0.0 +/- 4.0%); format: functional; parameters: scale not given: the % may be the effect or the level left
Mus musculus [12] = assay: Hypolipemic activity in db/db mouse assessed as total plasma cholesterol level at 30 mg/kg, po treated for 3 consecutive weeks (reference value: 6.05 to 6.98 mM); format: functional
Mus musculus [13] = assay: Hypoglycemic activity in db/db mouse assessed as decrease in blood glucose level at 30 mg/kg, po administered as single dose measured at 3 hrs post last dose (reference value: 0.0 +/- 4.1%); format: functional; parameters: scale not given: the % may be the effect or the level left
[14] = AUC (0 to t) in Sprague-Dawley rat at 5 mg/kg, iv by LC/MS/MS analysis; format: ADME, organism-based; conditions: in vivo
Method in brief: (§3)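 SD rats, three male and three female. Given iv at 5 mg/kg and intragastric at 20 mg/kg; the oral dose went by gavage in 20% 1,2-propanediol/80% water. Heparinized blood was sampled over 32 h post dose. Plasma was extracted with EtOAc and measured by LC/MS/MS. Non-compartmental analysis gave the PK parameters (n = 6).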

Rattus norvegicus [15] = assay: Volume of distribution in Sprague-Dawley rat at 20 mg/kg, ig by LC/MS/MS analysis; format: ADME, organism-based; conditions: in vivo, po; method in brief: as §3
[16] = Cmax in Sprague-Dawley rat at 20 mg/kg, ig by LC/MS/MS analysis; format: ADME, organism-based; parameters: dose 20 mg/kg, route intragastric; conditions: in vivo, po; method in brief: as §3
Mus musculus [17] = assay: Potency index, ratio of test compound to GY3 hypoglycemic activity in db/db mouse assessed as decrease in blood glucose level at 30 mg/kg, po treated for 3 week measured at 3 hrs post last dose; format: functional
[18] = Tmax in Sprague-Dawley rat at 20 mg/kg, ig by LC/MS/MS analysis; format: ADME, organism-based; conditions: in vivo, po; method in brief: as §3
[19] = AUC (0 to infinity) in Sprague-Dawley rat at 5 mg/kg, iv by LC/MS/MS analysis; format: ADME, organism-based; parameters: dose 5 mg/kg, route intravenous, time infinity; conditions: in vivo; method in brief: as §3
Rattus norvegicus [20] = assay: Half life in Sprague-Dawley rat at 5 mg/kg, iv by LC/MS/MS analysis; format: ADME, organism-based; conditions: in vivo; method in brief: as §3
[21] = AUC (0 to infinity) in Sprague-Dawley rat at 20 mg/kg, ig by LC/MS/MS analysis; format: ADME, organism-based; parameters: dose 20 mg/kg, route intragastric, time infinity; conditions: in vivo, po; method in brief: as §3
Rattus norvegicus [22] = assay: Half life in Sprague-Dawley rat at 20 mg/kg, ig by LC/MS/MS analysis; format: ADME, organism-based; conditions: in vivo, po; method in brief: as §3
Rattus norvegicus [23] = assay: Clearance in Sprague-Dawley rat at 5 mg/kg, iv by LC/MS/MS analysis; format: ADME, organism-based; conditions: in vivo; method in brief: as §3
Rattus norvegicus [24] = assay: Clearance in Sprague-Dawley rat at 20 mg/kg, ig by LC/MS/MS analysis; format: ADME, organism-based; conditions: in vivo, po; method in brief: as §3
[25] = Bioavailability in Sprague-Dawley rat at 20 mg/kg, ig by LC/MS/MS analysis; format: ADME, organism-based; conditions: in vivo, po; method in brief: as §3
[26] = AUC (0 to t) in Sprague-Dawley rat at 20 mg/kg, ig by LC/MS/MS analysis; format: ADME, organism-based; conditions: in vivo, po; method in brief: as §3
Rattus norvegicus [27] = assay: Volume of distribution in Sprague-Dawley rat at 5 mg/kg, iv by LC/MS/MS analysis; format: ADME, organism-based; conditions: in vivo; method in brief: as §3

Activity [1] [%] | Compound | Activity (Mus musculus [7]) [mM] | Activity (Mus musculus [8]) [%] | Activity (Mus musculus [9]) [%] | Activity (Mus musculus [10]) [%] | Activity (Mus musculus [11]) [%] | Activity (Mus musculus [12]) [mM] | Activity (Mus musculus [13]) [%] | also measured
32.7 | O=C(O)C1CCc2c(c3cc(OCc4ccccc4)ccc3n2Cc2ccc(Cl)cc2)C1 (configuration not stated) | – | – | – | – | – | – | – | –
47.5 | O=C(O)C1CCc2c(c3cc(OCc4ccccn4)ccc3n2C(=O)c2ccc(Cl)cc2)C1 (configuration not stated) | – | – | – | – | – | – | – | –
64.5 | O=C(O)C1CCc2c(c3cc(OCc4ccccc4)ccc3n2S(=O)(=O)c2ccc(Cl)cc2)C1 (configuration not stated) | 0.99 | 3.7 | 14.3 | 28.9 | 16.3 | 6.91 | 15.5 | –

Continued, compound first:

Compound | Activity [1] [%] | Activity (Mus musculus [7]) [mM] | Activity (Mus musculus [8]) [%] | Activity (Mus musculus [9]) [%] | Activity (Mus musculus [10]) [%] | Activity (Mus musculus [11]) [%] | Activity (Mus musculus [12]) [mM] | Activity (Mus musculus [13]) [%] | also measured
COc1ccc(S(=O)(=O)n2c3c(c4cc5c(cc42)OCO5)CC(C(=O)O)CC3)cc1 (configuration not stated) | 40.3 | – | – | – | – | – | – | – | –
N#Cc1ccc(COc2ccc3c(c2)c2c(n3C(=O)c3ccc(Cl)cc3)CCC(C(=O)O)C2)cc1 (configuration not stated) | 50.2 to 72.8 | – | – | – | – | – | – | – | Activity [2]: 26.8%; Activity (HepG2 [3]): Active; Activity [4]: 9.65%; Activity [5]: Dose-dependent effect; Activity (HepG2 [6]): Active
Cc1c(CC(=O)O)c2cc(OCc3ccccc3)ccc2n1C(=O)c1ccc(Cl)cc1 | – | 0.79 | 8.5 | 13.5 | 25.7 | 30.3 | 7.78 | 32.9 | –
O=C(O)C1CCc2c(c3cc(OCc4ccccc4)ccc3n2Cc2ccccc2)C1 (configuration not stated) | 30.4 | – | – | – | – | – | – | – | –
O=C(O)C1CCc2c(c3cc4c(cc3n2C(=O)c2ccc(Cl)cc2)OCO4)C1 (configuration not stated) | 55.1 | – | – | – | – | – | – | – | –
O=C(O)C1CCc2c(c3cc(OCc4ccccc4)ccc3n2C(=O)c2ccc(Cl)cc2)C1 (stereo in doubt; 7a) | – | 0.54 | 10.4 | 28 | 29.3 | 19.6 | 6.93 | 30.6 | AUC(0-t) [14]: 39600 ng·h/mL; Vd (Rattus norvegicus [15]): 9.98 L/kg; Cmax [16]: 2320 ng/mL; Ratio (Mus musculus [17]): 2; Tmax [18]: 7.83 h; AUC(0-inf) [19]: 71000 ng·h/mL; t1/2 (Rattus norvegicus [20]): 7.2 h; AUC(0-inf) [21]: 48300 ng·h/mL; t1/2 (Rattus norvegicus [22]): 6.46 h; CL (Rattus norvegicus [23]): 1.2 mL/min/kg; CL (Rattus norvegicus [24]): 7.5 mL/min/kg; bioavailability [25]: 20.2%; AUC(0-t) [26]: 32000 ng·h/mL; Vd (Rattus norvegicus [27]): 2.7 L/kg
COc1ccc(S(=O)(=O)n2c3c(c4cc(OCc5ccccc5)ccc42)CC(C(=O)O)CC3)cc1 (configuration not stated) | 60.3 | – | – | – | – | – | – | – | –
O=C(O)C1CCc2c(c3cc(OCc4ccccc4)ccc3n2C(=O)c2ccc(Cl)cc2)C1 (stereo in doubt; (+)-7a) | 55.3 to 60.6 | – | – | – | – | – | – | – | Activity [2]: 27.3%; Activity (HepG2 [3]): Active; Activity [4]: 1.79%; Activity [5]: Dose-dependent effect; Activity (HepG2 [6]): Active
O=C(O)C1CCc2c(c3cc4c(cc3n2S(=O)(=O)c2ccc(Cl)cc2)OCO4)C1 (configuration not stated) | 47.5 | – | – | – | – | – | – | – | –
CCc1ccc(CCOc2ccc(CC3SC(=O)NC3=O)cc2)nc1 (configuration not stated) [PIOGLITAZONE] | – | 0.51 | 16.3 | 37.4 | 37.1 | 34.5 | 7.89 | 21.9 | –
